Experimental data: PMC3566393 (Biological Trace Element Research, 2012)
pIC50: −log10 of the molar value. Where two headings read alike, the source gives them in different places.

Legend:
rat TRPV1 = rat TRPV1 (Rattus norvegicus, UniProt O35433); test: Vanilloid-induced 45Ca2+ uptake in TRPV1/HaCaT cells; assay type: cell-based; details: for Effect on CAPS-induced 45Ca2+ uptake (in words): 2 μM CAPS, up to highest concentration 4 mM
[1] = 1:1 complexes; cited from earlier work
[2] = cited from earlier work
CD1 mice = test: Eye wipe test; assay type: in vivo; details: 100 μM CAPS dropped into the eye with 1 mM CoCl2 or 5 μM CapZ, n = 8
Method in brief: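 Defensive eye-wiping movements were then counted. Data were means ± SD from eight independent experiments. Inhibition was tested by paired t test (P < 0.05).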

TRPV1 [3] = target: T1, TRPV1 (Rattus norvegicus, UniProt O35433); test: Cobalt histochemistry on HaCaT cell line expressing TRPV1 ectopically; assay type: cell-based; details: 20 μM CAPS + 5 mM Co2+; CapZ 300 nM-100 μM, RuRed 500 nM-100 μM
T1 sequence (O35433 whole entry): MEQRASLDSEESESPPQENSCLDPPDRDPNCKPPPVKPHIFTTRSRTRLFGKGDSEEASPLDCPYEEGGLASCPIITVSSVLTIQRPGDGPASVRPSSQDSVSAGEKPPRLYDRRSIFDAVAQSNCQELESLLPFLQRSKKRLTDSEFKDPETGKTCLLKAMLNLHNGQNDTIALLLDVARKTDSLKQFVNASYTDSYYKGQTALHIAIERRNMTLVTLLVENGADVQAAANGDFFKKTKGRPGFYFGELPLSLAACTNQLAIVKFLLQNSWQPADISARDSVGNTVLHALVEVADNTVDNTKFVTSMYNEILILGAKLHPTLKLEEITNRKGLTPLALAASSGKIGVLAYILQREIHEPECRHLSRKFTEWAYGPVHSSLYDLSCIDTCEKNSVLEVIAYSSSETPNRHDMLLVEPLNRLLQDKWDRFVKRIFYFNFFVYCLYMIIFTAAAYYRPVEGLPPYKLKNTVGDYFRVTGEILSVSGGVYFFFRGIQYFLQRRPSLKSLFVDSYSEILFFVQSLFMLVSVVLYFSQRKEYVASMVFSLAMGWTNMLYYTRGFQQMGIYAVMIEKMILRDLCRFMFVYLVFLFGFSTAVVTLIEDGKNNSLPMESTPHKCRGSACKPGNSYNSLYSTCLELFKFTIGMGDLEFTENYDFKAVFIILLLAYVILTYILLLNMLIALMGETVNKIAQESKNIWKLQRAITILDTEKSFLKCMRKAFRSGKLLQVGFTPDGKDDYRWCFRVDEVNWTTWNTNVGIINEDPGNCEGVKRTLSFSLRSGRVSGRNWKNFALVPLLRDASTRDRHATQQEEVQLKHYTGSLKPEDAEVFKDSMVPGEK

TRPV1 [4] = target: T1, TRPV1; test: Cobalt histochemistry on 3T3 cell line expressing TRPV1 ectopically; assay type: cell-based; details: 10 min, ± S.D.
wild-type TRPV1 = wild-type TRPV1 (Rattus norvegicus, UniProt O35433); test: CAPS-evoked 45Ca2+ influx in cells transiently transfected with wild-type TRPV1; assay type: cell-based; details: read-out: IC50, 45Ca2+ influx, 4 μM CAPS
wild-type TRPV1, sequence (O35433 whole entry): as above

3T3 cell line = test: Cobalt histochemistry on 3T3 cell line without TRPV1; assay type: cell-based; details: 20 μM CAPS + 5 mM Co2+
rat TRPV1 N628W mutant = rat TRPV1 N628W mutant (Rattus norvegicus, UniProt O35433, N628W); test: CAPS-evoked 45Ca2+ influx in cells expressing the TRPV1 N628W point mutant; assay type: cell-based; details: read-out: IC50, 45Ca2+ influx, 4 μM CAPS
rat TRPV1 N628W mutant, sequence (O35433 whole entry N628W): as the sequence (O35433 whole entry) above, with N628W counted along it

rat TRPV1 D646N mutant = rat TRPV1 D646N mutant (Rattus norvegicus, UniProt O35433, D646N); test: CAPS-evoked 45Ca2+ influx in cells expressing the TRPV1 D646N point mutant; assay type: cell-based; details: read-out: IC50, 45Ca2+ influx, 4 μM CAPS
rat TRPV1 D646N mutant, sequence (O35433 whole entry D646N): as the sequence (O35433 whole entry) above, with D646N counted along it

rat TRPV1 Y627W mutant = rat TRPV1 Y627W mutant (Rattus norvegicus, UniProt O35433, Y627W); test: CAPS-evoked 45Ca2+ influx in cells expressing the TRPV1 Y627W point mutant; assay type: cell-based; details: read-out: IC50, 45Ca2+ influx, 4 μM CAPS
rat TRPV1 Y627W mutant, sequence (O35433 whole entry Y627W): as the sequence (O35433 whole entry) above, with Y627W counted along it

[5] = test system: TRPV1+ dorsal root ganglion neurons; test: Cobalt histochemistry in primary DRG sensory neuron cultures; assay type: cell-based, rat; details: 20 μM CAPS, Co2+-uptake medium
rat TRPV1 E651W mutant = rat TRPV1 E651W mutant (Rattus norvegicus, UniProt O35433, E651W); test: CAPS-evoked 45Ca2+ influx in cells expressing the TRPV1 E651W point mutant; assay type: cell-based; details: read-out: IC50, 45Ca2+ influx, 4 μM CAPS
rat TRPV1 E651W mutant, sequence (O35433 whole entry E651W): as the sequence (O35433 whole entry) above, with E651W counted along it

TRPV1/3T3 cells = TRPV1/3T3 cells (Rattus norvegicus, UniProt O35433); test: CAPS-induced TRPV1-mediated 45Ca2+ accumulation with VGCC blocker; assay type: cell-based; details: data not shown
TRPV1/3T3 cells, sequence (O35433 whole entry): as the sequence (O35433 whole entry) above

rat TRPV1, sequence (O35433 whole entry): as above

## CN(C)CCC=C1c2ccccc2CCc2ccccc21 [AMI, Amitriptyline, reference compound]
Rat TRPV1
  pIC50: 4.70

## COc1cc(CNC(=O)CCCC/C=C/C(C)C)ccc1O [CAPS, capsaicin, reference compound]
Rat TRPV1; pH 7.5, 45Ca2+ uptake assay
  Concentration causing full activation (EC100) of TRPV1: Approximately 1 μM

## [Ca+2] [Ca^2+]
[1]
  Stability constant of the complex formed between M2+ and tryptophan: 2.55 ± 0.08
[2]
  Ionic radius: 100 picometres

## Oc1cc2c(cc1O)CN(C(=S)NCCc1ccc(Cl)cc1)CCC2 [CapZ, capsazepine, reference compound]
CD1 mice
  Effect on vanilloid-evoked eye wiping movements: Inhibition
TRPV1 [3]
  Effect on CAPS-induced cellular Co2+ accumulation: inhibited the cellular entry of Co^2+ in a dose-dependent manner
TRPV1 [4]; CAPS + Co2+ + CapZ (5 μM CapZ), n = 100
  Mean gray value (intracellular CoS): 76.92 ± 22.21

## [Co+2] [Co^2+]
wild-type TRPV1
  pIC50: 4.74
3T3 cell line
  Co2+ staining in the absence of TRPV1: No substantial staining
[1]
  Stability constant of the complex formed between M2+ and tryptophan: 4.34 ± 0.07
Rat TRPV1; read-out: IC50 of Co2+, in the presence of 0 μM cold Ca2+
  pIC50: 5.10
Rat TRPV1; read-out: IC50 of Co2+, in the presence of 0.0625 μM CAPS
  pIC50: 4.02
Rat TRPV1; read-out: IC50 of Co2+, in the presence of 0.125 μM CAPS
  pIC50: 4.24
Rat TRPV1; read-out: IC50 of Co2+, in the presence of 0.25 μM CAPS
  pIC50: 4.14
Rat TRPV1; read-out: IC50 of Co2+, in the presence of 0.5 μM CAPS
  pIC50: 4.49
Rat TRPV1; read-out: IC50 of Co2+, in the presence of 1 μM CAPS
  pIC50: 4.72
Rat TRPV1; read-out: IC50 of Co2+, in the presence of 2 μM CAPS
  pIC50: 4.65
Rat TRPV1; read-out: IC50 of Co2+, in the presence of 4 μM CAPS
  pIC50: 4.81
Rat TRPV1; read-out: IC50 of Co2+, in the presence of 15.625 μM cold Ca2+
  pIC50: 4.29
Rat TRPV1; read-out: IC50 of Co2+, in the presence of 31.25 μM cold Ca2+
  pIC50: 4.14
Rat TRPV1; read-out: IC50 of Co2+, in the presence of 62.5 μM cold Ca2+
  pIC50: 4.10
Rat TRPV1; read-out: IC50 of Co2+, in the presence of 125 μM cold Ca2+
  pIC50: 3.72
[2]
  Ionic radius: 65 picometres
CD1 mice
  Effect on vanilloid-evoked eye wiping movements: decreased the frequency of vanilloid-evoked defending movements
Rat TRPV1 N628W mutant
  pIC50: 4.79
Rat TRPV1 D646N mutant
  pIC50: 4.59
Rat TRPV1 Y627W mutant
  pIC50: 4.73
[5]
  CAPS-induced Co2+ accumulation in sensory neurons: enters into the cytosol of specific PNS sensory neurons
Rat TRPV1 E651W mutant
  pIC50: 4.82
TRPV1 [4]; CAPS + Co2+ (20 μM CAPS + 5 mM Co2+), n = 111
  Mean gray value (intracellular CoS): 124.4 ± 21.51

## [Cu+2] [Cu^2+]
[1]
  Stability constant of the complex formed between M2+ and tryptophan: 8.05 ± 0.05
[2]
  Ionic radius: 73 picometres

## [La+3] [La^3+]
Rat TRPV1; TRPV1/HaCaT cells
  Effect on CAPS-induced 45Ca2+ uptake (in words): little or no effect

## [Mg+2] [Mg^2+]
[1]
  Stability constant of the complex formed between M2+ and tryptophan: 2.84 ± 0.08
Rat TRPV1; TRPV1/HaCaT cells
  Effect on CAPS-induced 45Ca2+ uptake (in words): little or no effect
[2]
  Ionic radius: 72 picometres

## [Mn+2] [Mn^2+]
[1]
  Stability constant of the complex formed between M2+ and tryptophan: 3.34 ± 0.05
Rat TRPV1; TRPV1/HaCaT cells
  Effect on CAPS-induced 45Ca2+ uptake (in words): little or no effect
[2]
  Ionic radius: 67 picometres

## [Ni+2] [Ni^2+]
[1]
  Stability constant of the complex formed between M2+ and tryptophan: 5.31 ± 0.06
[2]
  Ionic radius: 69 picometres

## N.N.N.N.N.N.N.N.N.N.N.N.N.N.[Cl-].[Cl-].[Cl-].[Cl-].[Cl-].[Cl-].[O-2].[O-2].[Ru+3].[Ru+3].[Ru+4] [RuRed, Ruthenium Red, reference compound]
wild-type TRPV1
  pIC50: 6.06
Rat TRPV1 N628W mutant
  pIC50: 5.88
Rat TRPV1 D646N mutant
  pIC50: 4.89
Rat TRPV1 Y627W mutant
  pIC50: 6.59
Rat TRPV1 E651W mutant
  pIC50: 6.03
TRPV1 [3]
  Effect on CAPS-induced cellular Co2+ accumulation: blocked

## [Zn+2] [Zn^2+]
[1]
  Stability constant of the complex formed between M2+ and tryptophan: 5.00 ± 0.08
Rat TRPV1; TRPV1/HaCaT cells
  Effect on CAPS-induced 45Ca2+ uptake (in words): only partial inhibitor
Rat TRPV1; TRPV1/HaCaT cells, CAPS-induced 45Ca2+ uptake
  Decrease of the maximal ion influx achieved: 30%
[2]
  Ionic radius: 74 picometres

## COC(=O)C1=C(C)NC(C)=C(C(=O)OCC(C)C)C1c1ccccc1[N+](=O)[O-] (stereo not shown) [nisoldipine]
TRPV1/3T3 cells
  Effect on CAPS-induced TRPV1-mediated 45Ca2+ accumulation: did not decrease
